In the library only some 4% were active in any assay of this set; here they are far more common.
TAAR1 antag: antagonists of human TAAR1; Q96RJ0; CHO RD-HGA16 TAAR1, Fluo-8 calcium fluorescence, antagonist; inhibition, % at 3 µM; 360,000 tested, 1.5% active;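 active means inhibition above a per-plate cutoff, the mean inhibition of test compounds on that plate plus 3 SD, cut at about 49% in these data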;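 further: 0% = DMSO plus EC80 beta-PEA response and 100% = DMSO alone without agonist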
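System: RD-HGA16 CHO cells with stable hTAAR1 and Gα16 | Probe or stimulus: EC80 β-phenethylamine stimulus | Dosing: 3 µM, single point | Times: Dye loading 75 min at 37 °C, then 30 min room temperature | Measured by: Fluo-8 calcium-sensitive fluorescence | Read-out basis: % inhibition of agonist calcium response | Replicates: n of 1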
OX1R antag-1: OX1R (human) antagonism; O43613; OX1R-expressing cells, FRET antagonist read-out; inhibition, % at 6.6 µM; 330,000 tested, 1.8% active; in the data active means inhibition mostly above about 38%, no sharp cut-off; inactive means mostly below about 40%;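 further: 0% = agonist challenge alone and 100% = reference antagonist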
Target sequence (O43613 whole entry, looked up): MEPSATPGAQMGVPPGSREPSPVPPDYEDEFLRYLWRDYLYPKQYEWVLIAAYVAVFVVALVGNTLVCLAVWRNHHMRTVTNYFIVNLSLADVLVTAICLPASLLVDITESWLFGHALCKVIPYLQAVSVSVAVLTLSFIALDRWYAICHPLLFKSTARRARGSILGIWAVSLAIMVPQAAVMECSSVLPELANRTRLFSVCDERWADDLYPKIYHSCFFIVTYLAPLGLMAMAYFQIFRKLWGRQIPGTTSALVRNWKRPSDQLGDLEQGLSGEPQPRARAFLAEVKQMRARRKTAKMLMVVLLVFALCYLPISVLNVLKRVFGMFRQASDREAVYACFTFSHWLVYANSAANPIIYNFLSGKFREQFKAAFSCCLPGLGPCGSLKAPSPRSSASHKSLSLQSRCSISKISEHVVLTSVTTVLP
CHO parental Ca: counter-screen for OX1R antagonists: effect in parental CHO cells. parental CHO-K1, ATP-induced calcium, Fluo-8 fluorescence. inhibition, % at 5.6 µM. 330,000 tested, 0.63% active;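 active means inhibition above that plate's mean sample inhibition plus 3 SD, cut at about 26% in these data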;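 further: 0% = ATP-challenged DMSO wells and 100% = DMSO wells without ATP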
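Assay system: parental CHO cells; Read-out basis: percent inhibition of ATP-evoked calcium rise, normalized to controls; Benchmarks: ATP and no-ATP DMSO wells; Compound dosing: single nominal dose of 5.6 µM per compound; Signal: Fluo-8 calcium dye fluorescence; Also added: ATP as calcium-mobilizing challenge; Repeats: singlicate.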
TAAR1 agonist: agonists of human TAAR1 | AID 624467 | 360,000 tested, 0.99% active | Q96RJ0 | activation, % at 3 µM | CHO RD-HGA16 TAAR1, Fluo-8 calcium fluorescence; vehicle wells 0%, saturating PEA agonist 100%;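 active means activation above the mean activation of all test compounds in the run plus 3 SD, cut at about 38% in these data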
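Assay system – CHO-derived RD-HGA16 cells with stable Gα16 and human TAAR1 · Compound dosing – one-point dosing at 3 µM (nominal) · Incubation – 17-24 h seeding, 75 min 37 °C dye, 30 min RT · Measured by – kinetic Fluo-8 calcium fluorescence · Control set – DMSO vehicle as 0%, PEA at EC100 as 100% · Repeats – single well for each compound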
OX1R antag-2: blocks the human orexin 1 receptor | O43613 | CHO/OX1R cells, Fluo-8 calcium fluorescence, orexin A | inhibition, % at 5 µM | 330,000 tested, 0.43% active | AID 434989;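 active means inhibition above its plate's threshold, mean inhibition of all tested compounds on the plate plus 3 SD, cut at about 37% in these data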;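 further: 0% = orexin A challenge wells and 100% = SB-334867-A antagonist wells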
TAAR1 ag conf: human TAAR1 agonism, confirmed; shares compounds with TAAR1 agonist; CHO RD-HGA16 TAAR1, Fluo-8 calcium fluorescence; scaled: DMSO 0%, maximal phenethylamine 100%; activation, % at 3 µM; 2,400 tested, 82% active; AID 651783;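 active means activation above a cutoff set at the run's mean compound activation plus 3 SD, cut at about 39% in these data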
Ga16 ag counter: nonselective agonism, TAAR1 counter-screen; activation, % at 3 µM; 2,400 tested, 50% active; AID 651787; shares compounds with TAAR1 agonist; CHO-Ga16 parental, Fluo-8 calcium fluorescence; normalized to maximal ATP response, DMSO zero;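 active means activation above the run cutoff, the mean activation over all tested wells plus 3 SD, cut at about 12% in these data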;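 further: 0% = DMSO wells and 100% = maximal ATP response on the peak over basal ratio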
TAAR1 desensitize: counter-screen for human TAAR1 agonists: agonists that desensitize TAAR1; shares compounds with TAAR1 agonist; CHO RD-HGA16 hTAAR1, Fluo-8 calcium, beta-PEA response inhibition; inhibition, % at 3 µM; 2,400 tested, 46% active;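 active means inhibition above the run cutoff, the mean inhibition of all test compounds plus 3 SD, cut at about 49% in these data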;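 further: beta-PEA stimulus applied at its EC80; loss of beta-PEA calcium signal after compound pretreatment read as receptor desensitization; 0% = DMSO with beta-PEA at EC80 and 100% = DMSO alone without agonist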
Ga16 nonsel ant: nonselective Ga16 antagonism, counter-screen | 2,400 tested, 39% active | CHO-Ga16 ATP-induced calcium, Fluo-8 fluorescence | inhibition, % at 3 µM | shares compounds with TAAR1 agonist;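 active means inhibition above the plate's mean compound inhibition plus 3 SD, computed per plate, cut at about 22% in these data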;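 further: 0% = EC80 ATP with DMSO and 100% = DMSO wells without ATP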
An asterisk follows results filed as active; . = not tested or not shown.

SMILES | TAAR1 antag | OX1R antag-1 | CHO parental Ca | TAAR1 agonist | OX1R antag-2 | TAAR1 ag conf | Ga16 ag counter | TAAR1 desensitize | Ga16 nonsel ant
CC(O)C1C=CC=CC(=O)OC2CC3OC4C5OC5(C)CCC4(COC(=O)C4OC4(C)C(O)CO1)C2(C)C31CO1 (stereo not drawn) | -11.7 | . | . | 0.4 | . | . | . | . | .
Cc1cc(C)cc(N2C(=O)NC(=O)/C(=C\c3cccn3-c3ccc(Cl)cc3)C2=O)c1 | 32.4 | 15.0 | -8.1 | 50.5* | -13.4 | 37.3 | 12.5* | 36.0 | 20.2
Clc1cc(Cl)cc(CN2Cc3cc(Br)ccc3-n3nncc3C2)c1 | -23.5 | . | . | -1.9 | . | . | . | . | .
C[C@H]1CCCC(=O)CCC/C=C/c2cc(O)cc(O)c2C(=O)O1 | -21.8 | 11.9 | -8.4 | 11.9 | -29.0 | . | . | . | .
Cc1cc(C)c(S(=O)(=O)N2Cc3ccccc3-n3nncc3C2)c(C)c1 | 32.2 | . | . | 1.8 | . | . | . | . | .
COc1cc(O)cc2c1C(=O)OC(C)CCCC(=O)CCC/C=C\2 (stereo not drawn) | 10.4 | 13.8 | -11.8 | 55.2* | -10.9 | 30.0 | 26.3* | 34.8 | 22.8*
Nc1c(Br)cc2c3c(cccc13)-c1ccccc1-2 | 41.9 | . | . | 29.6 | . | . | . | . | .
S=C(NCCc1ccccc1)N1Cc2ccc(Br)cc2-n2nncc2C1 | 34.4 | . | . | 60.5* | . | 38.2* | 2.8 | 21.7 | 19.0
COc1ccc(CCN)cc1O | 7.6 | 16.8 | -9.4 | 46.9* | 2.8 | 61.7* | -0.2 | 22.1 | 9.2
COc1ccccc1CCNCc1cc2c(cc1[N+](=O)[O-])OCO2 | . | 59.0 | -16.0 | . | -38.6 | . | 3.3 | . | 7.2
CNCC(C)c1ccccc1 (stereo not drawn) | 59.4* | 2.1 | -0.3 | 83.6* | -13.7 | 94.3* | 0.9 | 83.0* | 1.9
COc1ccc(-c2ccc3c(c2)CNCc2cnnn2-3)cc1 | 20.6 | . | . | 1.8 | . | . | . | . | .
CN1C(=O)/C(=C/c2cccn2-c2ccc3ccccc3c2)C(=O)NC1=S | 31.9 | 28.8 | -4.2 | 5.1 | -9.0 | . | . | . | .
COc1cc(C(O)CN)ccc1O (stereo not drawn) | -8.1 | 15.0 | 4.6 | 20.6 | 0.9 | . | . | . | .
CCN(CC)c1ccc(/C=C/[N+](=O)[O-])cc1 | 89.8* | 48.4 | 50.7* | 226.6* | 52.6* | 50.7* | 58.1* | 50.6* | 58.8*
CCCCOc1ccc(CCN)cc1Cl | 67.3* | -1.6 | -12.4 | 86.6* | -5.1 | 98.9* | 17.9* | 84.1* | 12.0
CN1C[C@H](CO)C=C2c3cccc4[nH]cc(c34)C[C@H]21 | 64.4* | 13.5 | -4.9 | 64.4* | -18.3 | 92.1* | 3.0 | 85.0* | 7.5
NCC(=O)c1ccccc1 | 52.7* | . | . | 88.8* | . | 89.1* | 6.8 | 87.9* | 1.6
O=C1NCN(c2ccccc2)C12CCN(C(CCc1ccccc1)c1nnnn1C1CCCCC1)CC2 (stereo not drawn) | 11.7 | . | . | -0.8 | . | . | . | . | .
CC(C)Oc1ccc(CCN)cc1Cl | -27.7 | 1.4 | -7.0 | 51.7* | -10.2 | 67.5* | 10.9 | 11.2 | 2.1
COC(=O)[C@@]1(Sc2ccc(C)cc2)CC(=O)N(P(=O)(OC)OC)[C@@H]1c1ccccc1 | 10.2 | . | . | 0.6 | . | . | . | . | .
CCCCCn1c(=O)c(C(=O)Nc2ncccc2C)c(O)c2ccccc21 | 10.7 | 4.7 | -1.2 | 54.1* | -7.7 | 54.0* | 86.3* | 35.3 | 43.6*
N#Cc1c(N2CCNCC2)nc(-c2ccco2)c2c1CCCC2 | 48.2 | 4.7 | -19.4 | 79.7* | -42.2 | 96.1* | 16.5* | 90.5* | 15.1
FC(F)(F)c1ccc(-c2ccc3c(c2)CNCc2cnnn2-3)cc1 | -11.7 | . | . | 4.6 | . | . | . | . | .
